Laboratory results: ChEMBL document CHEMBL4823313 (Bioorg Med Chem, 2021)

Legend:
SARS-CoV-2 [1] = assay: Antiviral activity against SARS-CoV-2 nCoV-2019BetaCoV/Wuhan/WIV04/ infected in African green monkey Vero E6 cells assessed as inhibition of viral replication at 5 uM when host cells were pretreated for 1 hr followed by viral infection then followed by removal of infected supernatant and subsequent culture addition with fresh compounds and measured after 24 hrs by qRT-PCR method relative to control; assay type: functional; settings: Severe acute respiratory syndrome coronavirus 2, nCoV-2019BetaCoV/Wuhan/WIV04/, Vero C1008, time 25 hrs
SARS-CoV-2 [2] = assay: Antiviral activity against SARS-CoV-2 nCoV-2019BetaCoV/Wuhan/WIV04/ infected in African green monkey Vero E6 cells assessed as inhibition of viral replication when host cells were pretreated for 1 hr followed by viral infection then followed by removal of infected supernatant and subsequent culture addition with fresh compounds and measured after 24 hrs by qRT-PCR method; assay type: functional, organism-based; settings: Severe acute respiratory syndrome coronavirus 2, nCoV-2019BetaCoV/Wuhan/WIV04/, Vero C1008
Vero C1008 = assay: Cytotoxicity against African green monkey Vero E6 cells by CCK8 assay; assay type: cell-based; settings: chlorocebus sabaeus
Outline: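 Vero E6 cell viability was read by CCK-8 colorimetric assay.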

SARS-CoV-2 [3] = assay: Antiviral activity against SARS-CoV-2 nCoV-2019BetaCoV/Wuhan/WIV04/ infected in African green monkey Vero E6 cells assessed as inhibition of viral replication at 10 uM when host cells were pretreated for 1 hr followed by viral infection then followed by removal of infected supernatant and subsequent culture addition with fresh compounds and measured after 24 hrs by qRT-PCR method relative to control; assay type: functional; settings: Severe acute respiratory syndrome coronavirus 2, nCoV-2019BetaCoV/Wuhan/WIV04/, Vero C1008, time 25 hrs
[4] = Stability of compound in stimulated intestinal fluid assessed as parent compound remaining measured after 4 hrs by HPLC analysis; assay type: ADME; settings: simulated intestinal fluid, read-out: Stabilty
Outline: (§1)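 Compound solution was diluted into artificial gastric or intestinal juice and incubated at 37 °C. Samples were taken at 0, 1, 2, 3, 4, 6 and 24 h and quenched with ice-cold acetonitrile. After centrifugation, supernatants were analysed by HPLC.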

[5] = Stability of compound in stimulated gastric fluid incubated for 24 hrs by HPLC analysis; assay type: ADME; settings: simulated gi fluid; outline: as §1
[6] = Half life in CD-1 mouse at 25 mg/kg, iv by LC-MS/MS analysis; assay type: ADME, organism-based; settings: in vivo; for half-life: CD-1, mouse
Outline: (§2)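 Mice were fasted 12 h. Dosing was 50 mg/Kg orally or 25 mg/Kg intravenously, in DMSO-ethanol-PEG300-saline (5/5/40/50, v/v/v/v). Blood was drawn from the femoral vein into heparinized tubes at several post-dose times, and analytes were measured by LC-MS/MS.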

[7] = AUClast in CD-1 mouse at 50 mg/kg, po by LC-MS/MS analysis; assay type: ADME, organism-based; design: route oral, time 0 - last, dose 50 mg/kg; settings: in vivo; outline: as §2
[8] = AUClast in CD-1 mouse at 25 mg/kg, iv by LC-MS/MS analysis; assay type: ADME, organism-based; design: route intravenous, time 0 - last, dose 25 mg/kg; settings: in vivo; outline: as §2
[9] = Half life in CD-1 mouse at 50 mg/kg, po by LC-MS/MS analysis; assay type: ADME, organism-based; settings: in vivo; outline: as §2
[10] = Observed MRT infinity in CD-1 mouse at 25 mg/kg, iv by LC-MS/MS analysis; assay type: ADME, organism-based; settings: in vivo; for MRT inf: CD-1, mouse; outline: as §2
[11] = Cmax in CD-1 mouse at 50 mg/kg, po by LC-MS/MS analysis; assay type: ADME, organism-based; design: route oral, dose 50 mg/kg; settings: in vivo; outline: as §2
[12] = Tmax in CD-1 mouse at 50 mg/kg, po by LC-MS/MS analysis; assay type: ADME, organism-based; settings: in vivo; outline: as §2
[13] = Observed MRT infinity in CD-1 mouse at 50 mg/kg, po by LC-MS/MS analysis; assay type: ADME, organism-based; settings: in vivo; outline: as §2
[14] = Oral bioavailability in CD-1 mouse at 50 mg/kg by LC-MS/MS analysis; assay type: ADME, organism-based; settings: in vivo; outline: as §2
[15] = Observed volume of distribution at steady state in CD-1 mouse at 25 mg/kg, iv by LC-MS/MS analysis; assay type: ADME, organism-based; settings: in vivo; for Vd: CD-1, mouse, read-out: Vdss; outline: as §2
[16] = Acute toxicity in po dosed ICR mouse assessed as maximum tolerated dose measured after 7 days; assay type: organism-based; settings: in vivo, time 7 day
Outline: (§3)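 Male ICR mice (28–36 g), 3 per group, were fasted 16 h. Each got one oral gavage dose of 50, 100, 200, 500 or 1000 mg/kg in 5% DMSO, 5% Solution Hs15 and 90% saline. Clinical signs, body weight and food consumption were followed for 7 days, and animals were sacrificed on day 8.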

[17] = Acute toxicity in ICR mouse assessed as effect on body weight at 100 to 1000 mg/kg, po via gavage and measured after 7 days; assay type: organism-based; settings: in vivo, 168 h, dose 100-1000 mg/kg, time 7 day; outline: as §3
[18] = Acute toxicity in ICR mouse assessed as effect on organ weight at 100 to 1000 mg/kg, po via gavage and measured after 7 days; assay type: organism-based; settings: in vivo, 168 h, dose 100-1000 mg/kg, time 7 day

Nc1ncnn2c([C@@H]3O[C@H](CO)[C@@H](O)[C@H]3F)ccc12
inhibition at 5 µM (SARS-CoV-2 [1]): < 10%

CCC(CC)COC(=O)[C@H](C)N[P@](=O)(OC[C@H]1O[C@@](C#N)(c2ccc3c(N)ncnn23)[C@H](O)[C@@H]1O)Oc1ccccc1
EC50 (SARS-CoV-2 [2]): 2000 nM | inhibition at 5 µM (SARS-CoV-2 [1]): 65%

Nc1ncnn2c([C@@H]3O[C@H](CO)[C@@H](O)[C@H]3O)ccc12
Activity (Vero C1008): Toxic

N#C[C@@]1(c2cc(F)c3c(N)ncnn23)O[C@H](CO)[C@@H](O)[C@H]1O
EC50 (SARS-CoV-2 [2]): 3300 nM | inhibition at 5 µM (SARS-CoV-2 [1]): 80% | inhibition at 10 µM (SARS-CoV-2 [3]): 97%

CC(=O)[C@@]1(c2ccc3c(N)ncnn23)O[C@H](CO)[C@@H](O)[C@H]1O
inhibition at 5 µM (SARS-CoV-2 [1]): < 10%

CCCCCOC(=O)Nc1ncnn2c([C@]3(C#N)O[C@H](CO)[C@@H](O)[C@H]3O)ccc12
inhibition at 10 µM (SARS-CoV-2 [3]): 65%

CC(C)C(=O)O[C@H]1[C@@H](OC(=O)C(C)C)[C@](C#N)(c2ccc3c(N)ncnn23)O[C@@H]1CO
inhibition at 5 µM (SARS-CoV-2 [1]): 99%

Nc1ncnn2c([C@]3(CO)O[C@H](CO)[C@@H](O)[C@H]3O)ccc12
inhibition at 5 µM (SARS-CoV-2 [1]): < 10%

N#C[C@@]1(c2cc(I)c3c(N)ncnn23)O[C@H](CO)[C@@H](O)[C@H]1O
inhibition at 5 µM (SARS-CoV-2 [1]): < 10%

CC(C)[C@H](N)C(=O)OC[C@H]1O[C@@](C#N)(c2ccc3c(N)ncnn23)[C@H](O)[C@@H]1O
remaining at 4 h [4]: 9% | Stabilty [5]: Stable

OC[C@H]1O[C@@H](c2ccc3c(NO)ncnn23)[C@H](O)[C@@H]1O
inhibition at 5 µM (SARS-CoV-2 [1]): < 10%

CC(C)C(=O)OC[C@H]1O[C@@](C#N)(c2ccc3c(N)ncnn23)[C@H](O)[C@@H]1OC(=O)C(C)C
inhibition at 5 µM (SARS-CoV-2 [1]): 99%

N#Cc1cc([C@]2(C#N)O[C@H](CO)[C@@H](O)[C@H]2O)n2ncnc(N)c12
inhibition at 5 µM (SARS-CoV-2 [1]): < 10%

CO[C@@H]1[C@H](O)[C@@H](CO)O[C@@]1(C#N)c1ccc2c(N)ncnn12
inhibition at 5 µM (SARS-CoV-2 [1]): < 10%

Br.CC(C)C(=O)OC[C@H]1O[C@@](C#N)(c2ccc3c(N)ncnn23)[C@H](OC(=O)C(C)C)[C@@H]1OC(=O)C(C)C
half-life [6]: 2.48 h | AUC(0-t) [7]: 7110 ng·h/mL | AUC(0-t) [8]: 3600 ng·h/mL | half-life [9]: 2.71 h

C=C(C)[C@@]1(c2ccc3c(N)ncnn23)O[C@H](CO)[C@@H](O)[C@H]1O
inhibition at 5 µM (SARS-CoV-2 [1]): < 10%

NC(=O)[C@@]1(c2ccc3c(N)ncnn23)O[C@H](CO)[C@@H](O)[C@H]1O
inhibition at 5 µM (SARS-CoV-2 [1]): < 10%

CC(C)[C@H](N)C(=O)O[C@H]1[C@@H](O)[C@](C#N)(c2ccc3c(N)ncnn23)O[C@@H]1CO.Cl.Cl
t1/2 ([6]; mouse, 25 mg/kg): 0.61 h | remaining at 4 h [4]: 34% | Stabilty [5]: Stable | MRT ([10]; mouse, 25 mg/kg): 0.78 h | AUC(0-t) [7]: 2980 ng·h/mL | EC50 (SARS-CoV-2 [2]): 110 nM | Cmax [11]: 1510 ng/mL | inhibition at 5 µM (SARS-CoV-2 [1]): 99% | AUC(0-t) [8]: 5420 ng·h/mL | Tmax [12]: 0.83 h | MRT inf [13]: 2.76 h | half-life [9]: 1.72 h | F [14]: 27.5% | Vdss ([15]; mouse, 25 mg/kg): 3.86 L/kg

CC(C)C(=O)O[C@H]1[C@@H](O)[C@](C#N)(c2ccc3c(N)ncnn23)O[C@@H]1CO
half-life [6]: 0.83 h | remaining at 4 h [4]: 100% | Stabilty [5]: Stable | MRT inf [10]: 1.07 h | AUC(0-t) [7]: 14600 ng·h/mL | EC50 (SARS-CoV-2 [2]): 250 nM | Cmax [11]: 7880 ng/mL | inhibition at 5 µM (SARS-CoV-2 [1]): 99% | AUC(0-t) [8]: 10200 ng·h/mL | Tmax [12]: 0.33 h | MRT inf [13]: 1.82 h | half-life [9]: 1.11 h | F [14]: 71.6% | Vd [15]: 2.59 L/kg

N#C[C@@]1(c2ccc3c(O)ncnn23)O[C@H](CO)[C@@H](O)[C@H]1O
inhibition at 5 µM (SARS-CoV-2 [1]): < 10%

Nc1ncnn2c([C@@H]3O[C@H](CO)[C@@H](O)C3(F)F)ccc12
inhibition at 5 µM (SARS-CoV-2 [1]): < 10%

CCC(CC)COC(=O)[C@H](C)N[P@](=O)(OC[C@H]1O[C@@](C#N)(c2cc(F)c3c(N)ncnn23)[C@H](O)[C@@H]1O)Oc1ccccc1
inhibition at 10 µM (SARS-CoV-2 [3]): 82%

N#C[C@@]1(c2cc(Cl)c3c(N)ncnn23)O[C@H](CO)[C@@H](O)[C@H]1O
inhibition at 5 µM (SARS-CoV-2 [1]): < 10%

N#C/C=C/[C@@]1(c2ccc3c(N)ncnn23)O[C@H](CO)[C@@H](O)[C@H]1O
inhibition at 5 µM (SARS-CoV-2 [1]): < 10%

N#C[C@@]1(c2ccc3c(N)ncnn23)O[C@H](CO)[C@@H](O)[C@H]1O [GS-441524]
EC50 (SARS-CoV-2 [2]): 480 nM | inhibition at 5 µM (SARS-CoV-2 [1]): 99%

CC(C)C(=O)OC[C@H]1O[C@@](C#N)(c2ccc3c(N)ncnn23)[C@H](O)[C@@H]1O [OBELDESIVIR]
half-life [6]: 4.77 h | remaining at 4 h [4]: 2% | Stabilty [5]: Stable | MRT inf [10]: 1.33 h | AUC(0-t) [7]: 13800 ng·h/mL | EC50 (SARS-CoV-2 [2]): 230 nM | Cmax [11]: 6680 ng/mL | inhibition at 5 µM (SARS-CoV-2 [1]): 99% | AUC(0-t) [8]: 7980 ng·h/mL | Tmax [12]: 0.42 h | MRT inf [13]: 2.16 h | half-life [9]: 2.46 h | F [14]: 86.6% | MTD at 168 h [16]: 1000 mg/kg | Vd [15]: 4.17 L/kg | Activity [17]: Non-Toxic | Activity [18]: Non-Toxic
